Source: ChEMBL document CHEMBL3817762, “Monoacidic Inhibitors of the Kelch-like ECH-Associated Protein 1: Nuclear Factor Erythroid 2-Related Factor 2 (KEAP1:NRF2) Protein-Protein Interaction with High Cell Potency Identified by Fragment-Based Discovery” (J Med Chem, 2016)

Legend:
Assay type in all cases: ADME, organism-based
[1] = Drug level in Han Wistar rat blood at 10 umol/kg, iv dosed up to 6 hrs infusions by LC-MS/MS analysis; conditions: whole blood, read-out: Drug uptake
Outline: (§1)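 Han Wistar rats (250-300 g, n=8/group) received the compound by IV infusion over 6 h at 10, 35 or 50 µmol/kg. Blood concentration was taken as the steady-state level over the 6 h infusion period.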

[2] = Drug level in Han Wistar rat blood at 35 umol/kg, iv dosed up to 6 hrs infusions by LC-MS/MS analysis; conditions: whole blood, read-out: Drug uptake; outline: as §1
[3] = Drug level in Han Wistar rat blood at 50 umol/kg, iv dosed up to 6 hrs infusions by LC-MS/MS analysis; conditions: whole blood, read-out: Drug uptake; outline: as §1
[4] = Systemic oral bioavailability in Han Wistar rat at 2 mg/kg after 24 hrs by LC-MS/MS analysis; conditions: in vivo
Outline: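 Han Wistar rats (n=3) were dosed IV and PO in a crossover design with a two-day washout. Blood was sampled over 24 h and analysed by LC/MS/MS.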

concentration at 6 h [1]: 0.407 µM | concentration at 6 h [2]: 0.946 µM | concentration at 6 h [3]: 1.44 µM | bioavailability [4]: 7%
SMILES: COc1cc([C@@H](CC(=O)O)c2ccc(C)c(CN3C[C@@H](C)Oc4ccccc4S3(=O)=O)c2)cc2nnn(C)c12
